Measured values as given in ChEMBL document CHEMBL3758106, “Antitumor Activity of Americanin A Isolated from the Seeds of Phytolacca americana by Regulating the ATM/ATR Signaling Pathway and the Skp2-p27 Axis in Human Colon Cancer Cells” (J Nat Prod, 2015).
Active and inactive are the calls of the source. The rule behind the calls is not given here.

Legend:
[1] = tested on: HCT-116; assay: Induction of apoptosis in human HCT116 cells assessed as decrease in Bcl2 expression at 7.5 to 30 uM after 48 hrs by Western blot analysis; format: functional, cell-based
How it was run: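 HCT116 cells exposed 48 h; Western blot of RIPA lysates (BCA quantification, SDS-PAGE, PVDF, overnight primary antibodies at 4 °C, HRP secondary, ECL).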

[2] = tested on: HCT-116; assay: Induction of cell cycle arrest in human HCT116 cells assessed as accumulation at G0/G1 phase at 15 uM after 24 hrs by propidium iodide staining-based flow cytometric analysis in presence of RNase A (reference value: 64.6%); format: functional
[3] = tested on: HCT-116; assay: Increase in p21 expression in human HCT116 cells after 24 hrs by western blot analysis; format: functional, cell-based
How it was run: (§1)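 HCT116 cells exposed 24 h in complete medium; lysed in RIPA buffer (pH 8.0), protein by BCA, equal loads run on 8–13% SDS-PAGE, PVDF transfer, blocked in 5% BSA/TBST, primary antibodies overnight at 4 °C, HRP secondaries 2 h RT, ECL detection; β-actin as loading control.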

[4] = tested on: HCT-116; assay: Induction of cell cycle arrest in human HCT116 cells assessed as accumulation at sub-G1 phase after 24 hrs by propidium iodide staining-based flow cytometric analysis in presence of RNase; format: functional
[5] = tested on: HCT-116; assay: Induction of cell cycle arrest in human HCT116 cells assessed as accumulation at sub-G1 phase at 30 uM after 48 hrs by propidium iodide staining-based flow cytometric analysis in presence of RNase A (reference value: 6.5%); format: functional
[6] = tested on: HCT-116; assay: Induction of cell cycle arrest in human HCT116 cells assessed as accumulation at sub-G1 phase at 15 uM after 24 hrs by propidium iodide staining-based flow cytometric analysis in presence of RNase A (reference value: 1.5%); format: functional
[7] = tested on: HCT-116; assay: Induction of apoptosis in human HCT116 cells assessed as late apoptotic cells at 7.5 uM after 48 hrs by annexin V-FITC/propidium iodide staining-based flow cytometric analysis (reference value: 5.2%); format: functional
[8] = Decrease in Skp2 expression in human HCT116 cells at 7.5 to 30 uM after 24 hrs by western blot analysis; format: functional, cell-based; settings: HCT-116; how it was run: as §1
[9] = target: Cullin-1/S-phase kinase-associated protein 1 (Homo sapiens) (UniProt Q13616+P63208); assay: Inhibition of Cul-1/Skp1 protein interaction in human HCT116 cells after 24 hrs by immunoprecipitation assay; format: cell-based; settings: HCT-116
Chain of Cullin-1/S-phase kinase-associated protein 1 (Homo sapiens) (P63208 whole entry, looked up): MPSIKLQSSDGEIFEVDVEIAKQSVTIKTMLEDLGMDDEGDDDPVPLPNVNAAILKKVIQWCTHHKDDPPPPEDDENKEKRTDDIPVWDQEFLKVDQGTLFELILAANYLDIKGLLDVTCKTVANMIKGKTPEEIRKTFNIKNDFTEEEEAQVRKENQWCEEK
Chain of Cullin-1/S-phase kinase-associated protein 1 (Homo sapiens) (Q13616 whole entry, looked up): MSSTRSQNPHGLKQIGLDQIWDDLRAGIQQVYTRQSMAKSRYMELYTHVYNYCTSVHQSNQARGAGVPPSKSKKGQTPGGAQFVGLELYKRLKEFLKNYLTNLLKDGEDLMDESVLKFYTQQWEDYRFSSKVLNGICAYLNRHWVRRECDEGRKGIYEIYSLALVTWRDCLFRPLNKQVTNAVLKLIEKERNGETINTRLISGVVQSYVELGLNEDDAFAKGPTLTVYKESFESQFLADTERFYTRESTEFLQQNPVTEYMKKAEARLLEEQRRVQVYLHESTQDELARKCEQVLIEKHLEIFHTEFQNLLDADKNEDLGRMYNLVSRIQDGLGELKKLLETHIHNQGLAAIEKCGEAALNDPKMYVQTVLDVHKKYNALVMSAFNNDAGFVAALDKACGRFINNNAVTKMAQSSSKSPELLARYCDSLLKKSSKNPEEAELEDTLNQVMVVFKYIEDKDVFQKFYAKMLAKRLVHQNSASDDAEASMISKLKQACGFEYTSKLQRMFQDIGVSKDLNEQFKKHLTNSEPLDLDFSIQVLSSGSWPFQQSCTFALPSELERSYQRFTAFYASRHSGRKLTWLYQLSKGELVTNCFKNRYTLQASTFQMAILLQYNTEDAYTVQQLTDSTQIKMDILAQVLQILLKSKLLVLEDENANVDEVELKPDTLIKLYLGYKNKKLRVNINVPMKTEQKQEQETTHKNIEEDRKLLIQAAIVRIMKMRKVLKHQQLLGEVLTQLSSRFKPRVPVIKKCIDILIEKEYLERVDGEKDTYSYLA
How it was run: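 Protein measured by Bradford, equal amounts pulled down with anti-Cul-1 antibody on Protein G sepharose at 4 °C. Eluates boiled in Laemmli buffer with 2-mercaptoethanol and probed by Western blot.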

[10] = tested on: HCT-116; assay: Induction of reactive oxygen species in human HCT116 cells at 30 uM after 48 hrs by DCFH-DA staining-based flow cytometric analysis in presence of NAC (reference value: 5.1%); format: functional
How it was run: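 HCT116 cells seeded overnight, then exposed to test compounds, alone or with NAC, for 48 h in complete medium. Loaded with 20 μM DCFH-DA for 30 min; intracellular ROS in 20 000 cells per group read by flow cytometry as histograms.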

[11] = Downregulation of phosphorylated ATR expression in human HCT116 cells at 30 uM after 1 hr by Western blot analysis; format: functional, cell-based; settings: HCT-116, TDE = time-dependent effect
How it was run: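 HCT116 cells exposed for 1 h in complete medium; RIPA lysates quantified by BCA, equal protein separated on 8–13% SDS-PAGE, transferred to PVDF, probed with primary antibodies overnight at 4 °C and HRP secondaries, chemiluminescence read-out.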

[12] = tested on: HCT-116; assay: Induction of cell cycle arrest in human HCT116 cells assessed as accumulation at G0/G1 phase at 30 uM after 24 hrs by propidium iodide staining-based flow cytometric analysis in presence of RNase A (reference value: 64.6%); format: functional
[13] = target: Cyclin-dependent kinase inhibitor 1B/S-phase kinase-associated protein 2 (Homo sapiens) (UniProt Q13309+P46527); assay: Inhibition of Skp2/p27 protein interaction in human HCT116 cells after 24 hrs by immunoprecipitation assay; format: cell-based; settings: HCT-116
Chain of Cyclin-dependent kinase inhibitor 1B/S-phase kinase-associated protein 2 (Homo sapiens) (P46527 whole entry, looked up): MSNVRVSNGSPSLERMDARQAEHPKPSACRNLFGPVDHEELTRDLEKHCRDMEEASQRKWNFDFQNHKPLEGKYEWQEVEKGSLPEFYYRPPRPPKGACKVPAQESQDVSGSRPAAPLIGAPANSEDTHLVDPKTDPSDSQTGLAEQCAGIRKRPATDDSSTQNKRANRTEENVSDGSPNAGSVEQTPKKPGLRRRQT
Chain of Cyclin-dependent kinase inhibitor 1B/S-phase kinase-associated protein 2 (Homo sapiens) (Q13309 whole entry, looked up): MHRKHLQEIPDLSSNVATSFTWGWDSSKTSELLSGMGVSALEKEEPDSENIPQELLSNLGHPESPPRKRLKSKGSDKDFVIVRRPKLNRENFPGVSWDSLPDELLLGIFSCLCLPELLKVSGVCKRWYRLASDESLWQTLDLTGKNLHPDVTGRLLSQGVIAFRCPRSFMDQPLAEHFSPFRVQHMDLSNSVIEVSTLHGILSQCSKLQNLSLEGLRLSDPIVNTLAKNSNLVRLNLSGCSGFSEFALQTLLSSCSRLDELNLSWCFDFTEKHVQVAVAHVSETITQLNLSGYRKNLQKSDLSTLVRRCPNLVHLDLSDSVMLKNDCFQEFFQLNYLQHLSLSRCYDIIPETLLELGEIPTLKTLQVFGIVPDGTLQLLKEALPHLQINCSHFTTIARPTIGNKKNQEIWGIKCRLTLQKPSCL
How it was run: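 Protein measured by Bradford. Equal protein incubated with Protein G sepharose and the capture antibody (anti-p53, anti-Cul-1 or anti-Skp2) overnight at 4 °C. Bead eluates boiled in Laemmli/2-mercaptoethanol and analysed by Western blot.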

With O=C/C=C/c1ccc2c(c1)O[C@@H](CO)[C@H](c1ccc(O)c(O)c1)O2 [AMERICANIN A] the Activity [1] was “Active”, the Activity [2] was 47.5% and the Activity [3] was “Dose-dependent effect”. The Activity [4] was “Dose-dependent effect”, the Activity [5] was 52% and the Activity [6] was 3%. For the same compound, the Activity [7] was 10.4%, the Activity [8] was “Active” and the inhibition [9] was “inactive”. For the same compound, the Activity [10] was 9.9%, the Activity [11] was “tde” and the Activity [12] was 39%. For the same compound, the inhibition [13] was “inactive”.
